Results as given in ChEMBL document CHEMBL4145527, “Targeting polyamine transport in Trypanosoma cruzi” (Eur J Med Chem, 2018).
pIC50: −log10 of the molar value. Activity calls are given as the source filed them. No cut-off for these calls is given here.

Tests used:
[1] = molecular target: T1, Putative amino acid permease/transporter (Trypanosoma cruzi) (UniProt D5FGE8); test: Inhibition of Trypanosoma cruzi Y epimastigotes PAT assessed as reduction in [3H]-putrescine uptake up to 30 uM after 10 mins by liquid scintillation counting method
T1 sequence (whole entry): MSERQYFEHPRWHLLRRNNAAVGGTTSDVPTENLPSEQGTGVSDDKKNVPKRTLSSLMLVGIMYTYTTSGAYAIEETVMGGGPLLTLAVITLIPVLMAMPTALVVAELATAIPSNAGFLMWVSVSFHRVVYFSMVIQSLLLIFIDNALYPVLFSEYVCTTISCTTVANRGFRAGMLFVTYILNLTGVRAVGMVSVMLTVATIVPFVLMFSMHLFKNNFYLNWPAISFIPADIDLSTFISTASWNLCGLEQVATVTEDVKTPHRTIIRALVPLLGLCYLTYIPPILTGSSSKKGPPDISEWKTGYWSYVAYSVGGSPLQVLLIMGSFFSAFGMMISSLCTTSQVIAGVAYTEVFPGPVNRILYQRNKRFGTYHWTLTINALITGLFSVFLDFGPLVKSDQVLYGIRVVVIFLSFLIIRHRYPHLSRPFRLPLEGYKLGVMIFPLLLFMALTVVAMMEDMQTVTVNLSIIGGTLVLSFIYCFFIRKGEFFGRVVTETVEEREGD
How it was run: (§1)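 Y-strain epimastigotes from BHT culture were washed twice in PBS. 10^7 cells in PBS-2% glucose were given [3H]-putrescine (5 µM) or [3H]-spermidine (15 µM), 0.4 µCi, with inhibitor at 0–30 µM, later narrowed. Incubation was 10 min at 28 °C or 37 °C, stopped with ice-cold buffer and washed; pellets went to scintillation counting. Nonspecific uptake was taken with a 100-fold molar excess of substrate. IC50 was fit by nonlinear regression.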

[2] = molecular target: T2, Putative amino acid permease/transporter (Trypanosoma cruzi, UniProt D5FGE8); test: Inhibition of Trypanosoma cruzi Y epimastigotes PAT assessed as reduction in [3H]-putrescine uptake after 10 mins by liquid scintillation counting method; how it was run: as §1
T2 sequence (D5FGE8 whole entry): T1 sequence (whole entry)

[3] = molecular target: T2, Putative amino acid permease/transporter; test: Inhibition of Trypanosoma cruzi Y epimastigotes PAT assessed as reduction in [3H]--spermidine uptake after 10 mins by liquid scintillation counting method; how it was run: as §1
[4] = molecular target: T1, Putative amino acid permease/transporter (Trypanosoma cruzi); test: Inhibition of Trypanosoma cruzi Y epimastigotes PAT assessed as reduction in [3H]--spermidine uptake up to 30 uM after 10 mins by liquid scintillation counting method; how it was run: as §1
Leishmania amazonensis = test: Antiparasitic activity against Leishmania amazonensis MHOM/Br/75/Josefa promastigotes by light microscopic method; type: functional, organism-based
Trypanosoma cruzi [5] = test: Trypanopcidal activity against Trypanosoma cruzi Y trypamastigotes infected in African green monkey Vero cells treated for 5 days by Neubauer chamber or MTS dye based assay; type: functional, organism-based; conditions: 120 h
How it was run: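 VERO cells infected with trypomastigotes were exposed to compound at 0–2.5 µM for five days. Trypomastigote burst was scored after six days of infection. IC50 was obtained by nonlinear regression of dose-response.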

Trypanosoma cruzi [6] = test: Potentiation of benznidazole-induced trypanopcidal activity against Trypanosoma cruzi Y epimastigotes at 20 uM after 96 hrs by Neubauer chamber or MTS dye based assay; type: functional
How it was run: (§2)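 Epimastigotes were treated with 30 µM benznidazole alone or with 20 µM polyamine conjugate, for up to 96 h at 28 °C. Parasites were counted (Neubauer or MTS) at 24, 48, 72 and 96 h. Potentiation is the fold change in benznidazole potency with versus without the conjugate.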

Trypanosoma cruzi [7] = test: Potentiation of benznidazole-induced trypanopcidal activity against Trypanosoma cruzi Y epimastigotes at 20 uM after 72 hrs by Neubauer chamber or MTS dye based assay; type: functional; how it was run: as §2
[8] = molecular target: T2, Putative amino acid permease/transporter; test: Inhibition of Trypanosoma cruzi Y trypamastigotes PAT assessed as reduction in [3H]--spermidine uptake after 10 mins by liquid scintillation counting method
How it was run: (§3)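 Trypomastigotes came from infected VERO cells. 10^7 washed parasites in PBS-2% glucose were given [3H]-putrescine or [3H]-spermidine (0.4 µCi) plus inhibitor for 10 min at 28 °C or 37 °C. The reaction was stopped with ice-cold PBS-glucose, washed and scintillation counted. Background was taken with a 100-fold molar substrate excess. IC50 came from logistic dose-response fit.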

[9] = molecular target: T2, Putative amino acid permease/transporter; test: Inhibition of Trypanosoma cruzi Y trypamastigotes PAT assessed as reduction in [3H]-putrescine uptake after 10 mins by liquid scintillation counting method; how it was run: as §3
Trypanosoma cruzi [10] = test: Trypanopcidal activity against Trypanosoma cruzi Y epimastigotes after 48 hrs by Neubauer chamber or MTS dye based assay; type: functional, organism-based
How it was run: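 Y-strain epimastigotes, 10^7 cells/well in BHT (pH 7, 10% FCS, hemin), were exposed to 0–100 µM compound at 28 °C for 48 h. Growth was counted in a Neubauer chamber or by MTS. IC50 is 50% viability relative to untreated control, by nonlinear regression; at least triplicate, three independent assays.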

Trypanosoma cruzi [11] = test: Ratio of IC50 for Trypanosoma cruzi Y epimastigotes to IC50 for Trypanosoma cruzi Y trypamastigotes; type: functional
Trypanosoma cruzi [12] = test: Trypanopcidal activity against Trypanosoma cruzi Y trypamastigotes after 24 hrs by Neubauer chamber or MTS dye based assay; type: functional, organism-based
How it was run: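 Culture-derived trypomastigotes, 10^6 cells/mL, were held at 37 °C for 24 h with compound at 0–2.5 µM. Motility was checked microscopically, and viability was counted by Neubauer chamber or MTS against untreated controls. IC50 was from logistic nonlinear regression.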

Vero = test: Cytotoxicity against African green monkey Vero cells assessed as reduction in cell viability after 24 hrs by crystal violet staining based assay; conditions: Chlorocebus sabaeus
How it was run: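 VERO cells (MEM, 10% heat-inactivated FCS, 37 °C, 5% CO2) were seeded at 10^4 cells/well and treated 24 h with compound at 0–50 µM; PBS served as negative control. Cells were fixed 15 min, stained with 0.5% crystal violet, and absorbance read at 570 nm. IC50 was from nonlinear regression.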

[13] = Selectivity index, ratio of IC50 for cytotoxicity against African green monkey Vero cells to IC50 for trypanopcidal activity against Trypanosoma cruzi Y trypamastigotes; type: toxicity, cell-based; conditions: read-out: Ratio IC50
HL-60 = test: Cytotoxicity against human HL60 cells; type: cell-based
Trypanosoma cruzi [14] = test: Potentiation of benznidazole-induced trypanopcidal activity against Trypanosoma cruzi Y epimastigotes at 20 uM after 48 hrs by Neubauer chamber or MTS dye based assay; type: functional; how it was run: as §2
Trypanosoma cruzi [15] = test: Potentiation of benznidazole-induced trypanopcidal activity against Trypanosoma cruzi Y epimastigotes at 20 uM after 24 hrs by Neubauer chamber or MTS dye based assay; type: functional; how it was run: as §2

SMILES: NCCCCNCCCCNCc1c2ccccc2cc2ccccc12
- inhibition [1]: Active
- pIC50 [2]: 5.40
- pIC50 [3]: 4.87
- inhibition [4]: Active

SMILES: NCCC(=O)CN
- pIC50 (Leishmania amazonensis): 3.84

SMILES: Cl.Cl.NCCCCNCc1c2ccccc2cc2ccccc12
- pIC50 (Trypanosoma cruzi [5]): 6.28
- fold change (FC) (Trypanosoma cruzi [6]): 11.2
- fold change (FC) (Trypanosoma cruzi [7]): 6.2
- inhibition [1]: Active
- pIC50 [2]: 5.30
- pIC50 [8]: 5.31
- pIC50 [3]: 5.06
- pIC50 [9]: 5.31
- pIC50 (Trypanosoma cruzi [10]): 4.77
- Ratio IC50 (Trypanosoma cruzi [11]): 37
- pIC50 (Trypanosoma cruzi [12]): 6.34
- pIC50 (Vero): 5.23
- selectivity ratio [13]: 12.7
- pIC50 (HL-60): 4.70
- fold change (FC) (Trypanosoma cruzi [14]): 1.9
- inhibition [4]: Active
- fold change (FC) (Trypanosoma cruzi [15]): 1.5

SMILES: CCCCCCCCCCCCCCCC(=O)NCCCCC(N)C(=O)NCCCNCCCCNCCCN (centres undefined)
- inhibition [1]: Active
- pIC50 [2]: 5.61
